A value given as a limit tells only on which side of the number the result lay.

In one data set the target is Integrin alpha-V/beta-5 (Homo sapiens, UniProt P06756+P18084). Nature of the data set: Binding affinity for alphaV-beta5 vitronectin receptor. Format: protein-complex assay. The method in brief: (§1)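 Competitive radioligand binding to isolated human integrin, αvβ3 or αvβ5, with 3H-SK&F-107260 as the displaced ligand; Ki values are means of two to three separate experiments.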

Data set [1] is described as follows: Half life period in rat. The conditions noted are these: in vivo. It counts as ADME, organism-based. The method in brief: (§2)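 Rats (three per compound) dosed iv and po; plasma concentration–time data analysed non-compartmentally for half-life and clearance; oral bioavailability calculated from dose-normalized iv and po AUC (area under plasma concentration–time curve).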

Data set [2] can be described thus: Oral bioavailability in rat. It counts as ADME, organism-based. The conditions noted are these: in vivo. An outline of the steps:
as §2

Data set [3] in a line: Plasma clearance in rat. Format: ADME, organism-based. The conditions noted are these: read-out: Clp. The method in brief: as §2
The target of data set [4] is T1, Integrin alpha-V/beta-3 (Homo sapiens, UniProt P05106+P06756). Nature of the data set: Binding affinity for alphav/beta 3 vitronectin receptor in HEK cells. It counts as cell-based, HEK293. The method in brief: (§3)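 Cell-based αvβ3 assay: HEK 293 cells transfected with human αvβ3; inhibition of adhesion to purified human vitronectin measured; IC50 values are means of two experiments, each in triplicate, run with an internal standard.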

The target of data set [5] is T1, Integrin alpha-V/beta-3. Description: Binding affinity for alphaV-beta3 vitronectin receptor. It counts as protein-complex assay. An outline of the steps:
as §1

Data set [6] has as its target T1, Integrin alpha-V/beta-3. Description: Inhibition of HEK 293 cell adhesion to vitronectin by human alphaV-beta3 integrin. It counts as cell-based, HEK293. An outline of the steps:
as §3

In data set [7] the target is Integrin alpha-IIb/beta-3 (Homo sapiens, UniProt P05106+P08514). Description: Binding affinity for alphaIIb-beta3 vitronectin receptor. Format: protein-complex assay.
Another data set is filed under the species Homo sapiens. Description: Compound was tested for the inhibition of human vascular smooth muscle cell migration. Format: functional.

Integrin alpha-V/beta-5, sequence (P06756 31-889 limits assumed): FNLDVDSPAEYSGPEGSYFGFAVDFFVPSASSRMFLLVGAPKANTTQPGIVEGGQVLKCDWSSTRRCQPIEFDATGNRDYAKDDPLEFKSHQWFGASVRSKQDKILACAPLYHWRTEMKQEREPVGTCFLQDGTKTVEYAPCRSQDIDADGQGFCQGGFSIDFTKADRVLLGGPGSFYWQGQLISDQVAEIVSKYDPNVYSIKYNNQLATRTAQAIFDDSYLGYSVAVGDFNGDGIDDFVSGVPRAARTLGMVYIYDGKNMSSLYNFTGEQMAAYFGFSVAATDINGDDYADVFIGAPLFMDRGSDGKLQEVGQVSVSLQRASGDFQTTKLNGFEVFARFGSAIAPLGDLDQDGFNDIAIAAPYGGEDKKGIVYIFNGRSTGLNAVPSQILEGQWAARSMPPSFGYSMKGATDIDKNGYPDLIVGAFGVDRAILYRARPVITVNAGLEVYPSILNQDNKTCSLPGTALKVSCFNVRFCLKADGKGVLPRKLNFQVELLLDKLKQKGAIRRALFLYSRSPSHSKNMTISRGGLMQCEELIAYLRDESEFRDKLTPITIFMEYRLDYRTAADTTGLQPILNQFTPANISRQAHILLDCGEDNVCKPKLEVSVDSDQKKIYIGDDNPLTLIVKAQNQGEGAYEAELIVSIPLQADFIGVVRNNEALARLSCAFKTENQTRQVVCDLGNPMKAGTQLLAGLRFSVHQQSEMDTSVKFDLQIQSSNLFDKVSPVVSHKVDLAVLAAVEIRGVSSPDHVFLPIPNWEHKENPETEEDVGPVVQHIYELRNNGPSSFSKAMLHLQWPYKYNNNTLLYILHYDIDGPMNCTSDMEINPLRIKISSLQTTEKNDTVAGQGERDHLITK
Integrin alpha-V/beta-5, sequence (P06756 891-1048 limits assumed): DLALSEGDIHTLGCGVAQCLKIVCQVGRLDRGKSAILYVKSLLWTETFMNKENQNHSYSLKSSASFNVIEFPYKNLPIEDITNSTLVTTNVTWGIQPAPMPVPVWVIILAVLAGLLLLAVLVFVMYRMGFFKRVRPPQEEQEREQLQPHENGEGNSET
Integrin alpha-V/beta-5, sequence (P18084 24-799 limits assumed): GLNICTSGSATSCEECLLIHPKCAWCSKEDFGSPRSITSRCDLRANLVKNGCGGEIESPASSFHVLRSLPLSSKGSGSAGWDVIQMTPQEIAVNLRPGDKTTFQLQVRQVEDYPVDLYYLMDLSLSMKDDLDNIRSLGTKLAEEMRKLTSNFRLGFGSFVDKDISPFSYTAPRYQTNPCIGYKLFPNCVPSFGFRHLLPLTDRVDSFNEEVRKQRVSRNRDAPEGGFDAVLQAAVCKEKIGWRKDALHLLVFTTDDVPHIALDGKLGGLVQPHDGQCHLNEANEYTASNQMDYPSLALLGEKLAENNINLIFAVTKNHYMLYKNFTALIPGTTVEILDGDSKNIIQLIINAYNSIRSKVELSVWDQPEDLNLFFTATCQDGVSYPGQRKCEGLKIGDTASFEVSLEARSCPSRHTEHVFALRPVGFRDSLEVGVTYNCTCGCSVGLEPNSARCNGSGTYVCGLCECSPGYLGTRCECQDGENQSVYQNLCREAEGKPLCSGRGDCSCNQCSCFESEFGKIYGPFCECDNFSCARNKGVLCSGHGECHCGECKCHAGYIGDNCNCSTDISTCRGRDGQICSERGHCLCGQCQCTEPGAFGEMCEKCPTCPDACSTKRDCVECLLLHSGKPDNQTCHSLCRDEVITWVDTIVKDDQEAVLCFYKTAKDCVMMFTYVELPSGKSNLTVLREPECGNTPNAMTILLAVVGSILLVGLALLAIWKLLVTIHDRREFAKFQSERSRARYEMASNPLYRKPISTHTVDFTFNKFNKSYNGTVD
T1 sequence (P05106 27-788 limits assumed): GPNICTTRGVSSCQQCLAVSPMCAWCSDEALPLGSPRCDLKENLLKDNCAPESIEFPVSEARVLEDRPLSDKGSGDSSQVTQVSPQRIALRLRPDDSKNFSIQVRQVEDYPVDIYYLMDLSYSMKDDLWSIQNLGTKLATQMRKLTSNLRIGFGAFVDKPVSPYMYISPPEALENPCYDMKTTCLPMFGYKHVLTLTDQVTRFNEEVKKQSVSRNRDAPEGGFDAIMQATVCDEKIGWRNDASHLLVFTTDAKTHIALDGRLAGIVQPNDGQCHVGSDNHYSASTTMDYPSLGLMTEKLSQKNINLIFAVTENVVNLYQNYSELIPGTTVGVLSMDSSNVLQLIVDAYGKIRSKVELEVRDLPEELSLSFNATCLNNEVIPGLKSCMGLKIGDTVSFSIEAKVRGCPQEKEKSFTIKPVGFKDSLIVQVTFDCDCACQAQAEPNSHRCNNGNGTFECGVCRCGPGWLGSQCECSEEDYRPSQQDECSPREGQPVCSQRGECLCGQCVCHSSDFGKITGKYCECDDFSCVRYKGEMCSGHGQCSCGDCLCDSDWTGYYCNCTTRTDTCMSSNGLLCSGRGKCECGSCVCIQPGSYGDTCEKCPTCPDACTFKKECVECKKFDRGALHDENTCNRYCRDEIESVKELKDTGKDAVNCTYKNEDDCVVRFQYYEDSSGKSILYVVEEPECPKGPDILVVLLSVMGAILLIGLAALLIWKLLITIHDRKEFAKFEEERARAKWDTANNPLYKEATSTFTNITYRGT
T1 sequence (P06756 31-889 limits assumed): as the sequence (P06756 31-889 limits assumed) above
T1 sequence (P06756 891-1048 limits assumed): as the sequence (P06756 891-1048 limits assumed) above
Integrin alpha-IIb/beta-3, sequence (P05106 27-788 limits assumed): as the sequence (P05106 27-788 limits assumed) above
Integrin alpha-IIb/beta-3, sequence (P08514 32-887 limits assumed): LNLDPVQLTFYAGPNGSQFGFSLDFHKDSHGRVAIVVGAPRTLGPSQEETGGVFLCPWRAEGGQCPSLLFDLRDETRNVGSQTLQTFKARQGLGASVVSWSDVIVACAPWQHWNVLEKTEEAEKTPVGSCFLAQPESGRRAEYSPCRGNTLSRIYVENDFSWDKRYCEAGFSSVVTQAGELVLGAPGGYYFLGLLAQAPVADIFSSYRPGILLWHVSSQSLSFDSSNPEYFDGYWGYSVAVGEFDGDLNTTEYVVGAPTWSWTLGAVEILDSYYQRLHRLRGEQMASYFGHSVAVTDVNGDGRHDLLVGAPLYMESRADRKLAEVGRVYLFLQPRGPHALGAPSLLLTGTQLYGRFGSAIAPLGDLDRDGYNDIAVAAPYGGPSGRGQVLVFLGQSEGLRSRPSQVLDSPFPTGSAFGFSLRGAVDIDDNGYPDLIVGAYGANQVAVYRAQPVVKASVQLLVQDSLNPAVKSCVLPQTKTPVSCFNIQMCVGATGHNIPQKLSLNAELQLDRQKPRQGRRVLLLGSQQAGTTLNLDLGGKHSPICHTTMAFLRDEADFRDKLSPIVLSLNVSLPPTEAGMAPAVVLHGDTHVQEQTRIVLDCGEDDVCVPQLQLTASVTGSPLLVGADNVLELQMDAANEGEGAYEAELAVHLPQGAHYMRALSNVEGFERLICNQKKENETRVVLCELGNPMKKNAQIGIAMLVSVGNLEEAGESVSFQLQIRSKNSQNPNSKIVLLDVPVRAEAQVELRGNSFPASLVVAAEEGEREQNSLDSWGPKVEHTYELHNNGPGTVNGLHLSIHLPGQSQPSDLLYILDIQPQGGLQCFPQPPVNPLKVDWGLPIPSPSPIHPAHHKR
Integrin alpha-IIb/beta-3, sequence (P08514 891-1039 limits assumed): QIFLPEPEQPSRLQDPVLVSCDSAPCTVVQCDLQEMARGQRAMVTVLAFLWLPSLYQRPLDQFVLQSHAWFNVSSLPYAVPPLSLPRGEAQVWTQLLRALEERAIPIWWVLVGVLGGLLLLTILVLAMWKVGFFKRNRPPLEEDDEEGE

Regarding `O=C(O)C[C@@H]1Cc2ccc(OCCCNc3ccccn3)cc2Cc2ccccc21`, the Ki at Integrin alpha-V/beta-5 was 2.6 nM.

In [1], `O=C(O)C[C@H](Cc1ccc(OCCCNc2ccccn2)cc1)c1ccccc1` had a half-life of 2.4 h. The molecule also yielded a bioavailability in data set [2] of 100%. Further, the clearance in data set [3] is 7.2 mL/min/kg. On Integrin alpha-V/beta-3 [4], this molecule displayed an IC50 of 470 nM. Affinity on Integrin alpha-V/beta-3 [5] was put at a Ki of 12 nM.

In the case of `O=C(O)CC(Cc1ccc(OCCCNc2ccccn2)cc1)c1ccccc1` (centres undefined), at Integrin alpha-V/beta-3 [6], the midpoint of inhibition, the IC50, lay at 500 nM. Besides, the Ki is 32 nM at Integrin alpha-V/beta-3 [5], 6 nM at Integrin alpha-V/beta-5 and > 10000 nM in [7].

Molecule `O=C(O)C[C@H](Cc1ccc(OCCc2ccc3c(n2)NCCC3)cc1)c1ccccc1` gave a half-life in [1] of 1.58 h. The molecule also had a bioavailability in [2] of 100%. Besides, the clearance in [3] amounted to 6 mL/min/kg. The figures for the IC50 in the data set filed under Homo sapiens and at Integrin alpha-V/beta-3 [4] were 26 nM and 30 nM, respectively. Also, the Ki at Integrin alpha-V/beta-3 [5] was 2.5 nM; at Integrin alpha-V/beta-5 it was 2.5 nM; in data set [7], 36000 nM.

In turn, `CNc1cccc(CCOc2ccc(C[C@@H](CC(=O)O)c3ccccc3)cc2)n1` returned a half-life in data set [1] of 5.17 h. This molecule came in with a bioavailability in [2] of 100%. Moreover, the clearance in data set [3] came out at 4.9 mL/min/kg. This molecule also yielded an IC50 on Integrin alpha-V/beta-3 [4] of 330 nM. Moreover, the Ki at Integrin alpha-V/beta-3 [5] is 7 nM.

`O=C(O)C[C@@H](Cc1ccc(OCCCNc2ccccn2)cc1)c1ccccc1`: the Ki at Integrin alpha-V/beta-3 [5] came out at 170 nM.

The Ki is a dissociation constant, usually derived from enzyme kinetics or from competition with a known ligand. A low value points to tighter binding. A word on the half-life: it is how long it takes for the measured level to halve. By bioavailability is commonly meant the share of a dose that reaches the circulation, judged against a reference dose that is usually intravenous. Lower therefore signals poor availability. One may read the IC50 as the midpoint of a concentration-inhibition curve.

Source of the values: ChEMBL document CHEMBL1136710, “Phenylbutyrates as potent, orally bioavailable vitronectin receptor (integrin alphavbeta3) antagonists” (Bioorg Med Chem Lett, 2003).
